# Legend:
# [1] = target: T1, UDP-glucuronosyltransferase 1A1 (Homo sapiens, UniProt P22309); assay: Activity of human UGT1A1 expressed in microsomes isolated from baculovirus infected insect cell assessed as enzyme-mediated (2S,3S,4S,5R,6R)-3,4,5-trihydroxy-6-(5-(4-((6-methoxy-1-methyl-1H-benzo[d]imidazol-2-yl)methoxy)benzyl)-2,4-dioxothiazolidin-3-yl)tetrahydro-2H-pyran-2-carboxylic acid formation at 20 uM after 4 hrs by radio-HPLC/LC-MS/MS analysis in presence of UDPGA; format: ADME
# T1 sequence (P22309 whole entry): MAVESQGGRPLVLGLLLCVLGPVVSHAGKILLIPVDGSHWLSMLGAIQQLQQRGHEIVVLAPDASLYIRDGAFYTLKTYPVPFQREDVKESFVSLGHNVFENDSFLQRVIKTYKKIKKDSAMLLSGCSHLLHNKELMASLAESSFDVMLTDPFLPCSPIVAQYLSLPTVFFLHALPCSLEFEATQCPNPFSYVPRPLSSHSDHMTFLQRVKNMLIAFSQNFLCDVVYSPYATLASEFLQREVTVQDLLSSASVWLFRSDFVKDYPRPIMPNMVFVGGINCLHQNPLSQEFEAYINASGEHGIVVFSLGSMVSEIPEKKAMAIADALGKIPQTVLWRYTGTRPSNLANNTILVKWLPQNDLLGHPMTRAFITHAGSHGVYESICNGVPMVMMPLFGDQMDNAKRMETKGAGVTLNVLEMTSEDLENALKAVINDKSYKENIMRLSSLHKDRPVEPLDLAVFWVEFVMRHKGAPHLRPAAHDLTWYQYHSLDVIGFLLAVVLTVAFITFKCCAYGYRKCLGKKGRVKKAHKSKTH
# How it was run: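 Alamethicin (50 μg/mg protein, 15 min on ice) pretreated expressed human UGT microsomes (1 mg/ml protein) from baculovirus-infected insect cells. Incubation with [¹⁴C]rivoglitazone (20 μM) in 100 mM Tris-HCl (pH 7.5) with 10 mM MgCl₂, started by 5 mM UDPGA, 4 h at 37°C with shaking. UGT insect-cell control supersomes were run alongside. Acetonitrile stop, concentrated supernatant analysed by radio-HPLC, LC-MS and LC-MS/MS.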
# [2] = target: T2, UDP-glucuronosyltransferase 2B7 (Homo sapiens, UniProt P16662); assay: (§1) Activity of human UGT2B7 expressed in microsomes isolated from baculovirus infected insect cell assessed as enzyme-mediated 3-(4-((6-methoxy-1-methyl-1H-benzo[d]imidazol-2-yl)methoxy)phenyl)-2-(methylsulfinyl)propanamide formation at 20 uM after 4 hrs by radio-HPLC/LC-MS/MS analysis in presence of NADPH-generating system/SAM; format: ADME
# T2 sequence (P16662 whole entry): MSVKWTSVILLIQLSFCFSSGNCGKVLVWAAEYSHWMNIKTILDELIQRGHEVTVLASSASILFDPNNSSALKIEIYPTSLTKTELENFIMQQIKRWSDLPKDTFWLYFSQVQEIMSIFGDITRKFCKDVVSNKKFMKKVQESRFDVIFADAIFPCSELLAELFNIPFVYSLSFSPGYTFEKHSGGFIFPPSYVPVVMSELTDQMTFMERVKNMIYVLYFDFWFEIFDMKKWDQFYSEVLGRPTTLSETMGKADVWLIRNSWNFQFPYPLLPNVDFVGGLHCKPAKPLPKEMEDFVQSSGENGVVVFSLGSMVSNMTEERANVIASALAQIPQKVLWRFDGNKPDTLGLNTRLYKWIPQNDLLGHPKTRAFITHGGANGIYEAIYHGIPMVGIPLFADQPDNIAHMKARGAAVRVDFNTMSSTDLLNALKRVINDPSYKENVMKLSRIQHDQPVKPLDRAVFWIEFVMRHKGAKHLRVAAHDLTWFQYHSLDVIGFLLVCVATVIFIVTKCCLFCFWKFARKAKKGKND
# Cytochrome P450 3A4 = Cytochrome P450 3A4 (Homo sapiens, UniProt P08684); assay: as §1, with “human CYP3A4” for “human UGT2B7”, “after 2” for “after 4”; format: ADME
# Cytochrome P450 3A4, sequence (P08684 whole entry): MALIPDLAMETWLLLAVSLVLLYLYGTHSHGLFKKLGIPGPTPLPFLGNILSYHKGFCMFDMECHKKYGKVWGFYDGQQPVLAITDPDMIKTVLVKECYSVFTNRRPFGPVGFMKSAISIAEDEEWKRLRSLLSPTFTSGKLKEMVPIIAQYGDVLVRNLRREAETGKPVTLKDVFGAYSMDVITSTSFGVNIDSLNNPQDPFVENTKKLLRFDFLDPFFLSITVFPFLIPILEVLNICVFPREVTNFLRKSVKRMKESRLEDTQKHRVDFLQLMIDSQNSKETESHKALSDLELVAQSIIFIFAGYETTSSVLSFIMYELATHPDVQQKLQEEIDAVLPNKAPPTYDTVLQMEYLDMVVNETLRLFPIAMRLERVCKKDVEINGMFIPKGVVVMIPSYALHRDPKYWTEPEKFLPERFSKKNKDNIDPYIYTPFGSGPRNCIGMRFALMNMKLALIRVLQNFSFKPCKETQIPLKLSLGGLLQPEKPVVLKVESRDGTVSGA
# Cytochrome P450 2C19 [3] = target: T3, Cytochrome P450 2C19 (Homo sapiens, UniProt P33261); assay: Activity of human CYP2C19 expressed in microsomes isolated from baculovirus infected insect cell assessed as enzyme-mediated 5-(4-((6-hydroxy-1-methyl-1H-benzo[d]imidazol-2-yl)methoxy)benzyl)thiazolidine-2,4-dione formation at 20 uM after 2 hrs by radio-HPLC/LC-MS/MS analysis in presence of NADPH-generating system and NADPH-generating system/SAM; format: ADME
# T3 sequence (P33261 whole entry): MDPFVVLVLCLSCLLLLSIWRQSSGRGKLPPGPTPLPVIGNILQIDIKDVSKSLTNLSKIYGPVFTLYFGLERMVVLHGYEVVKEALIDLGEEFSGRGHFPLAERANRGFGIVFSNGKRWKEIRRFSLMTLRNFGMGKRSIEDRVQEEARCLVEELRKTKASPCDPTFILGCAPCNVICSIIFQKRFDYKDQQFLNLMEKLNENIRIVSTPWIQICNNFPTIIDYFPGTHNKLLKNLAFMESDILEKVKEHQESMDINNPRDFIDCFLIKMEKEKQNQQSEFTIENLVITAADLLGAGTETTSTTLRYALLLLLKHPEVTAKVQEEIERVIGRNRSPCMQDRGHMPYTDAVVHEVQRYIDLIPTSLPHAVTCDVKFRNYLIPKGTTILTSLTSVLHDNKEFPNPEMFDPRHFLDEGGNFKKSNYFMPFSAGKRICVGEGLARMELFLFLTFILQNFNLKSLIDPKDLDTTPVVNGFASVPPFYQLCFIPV
# How it was run: (§2)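 Baculovirus/insect-cell microsomes expressing single human CYPs, 1 mg/ml protein, with 50 mM potassium phosphate (pH 7.4) or 100 mM Tris-HCl (pH 7.5). NADPH-generating system: 2 mM NADP⁺, 20 mM glucose 6-phosphate, 2 units/ml G6PDH, 10 mM MgCl₂. [¹⁴C]rivoglitazone at 20 μM, 2 h at 37°C with shaking. Control used insect-cell control supersomes. Stopped with acetonitrile; supernatant concentrated under nitrogen; metabolites analysed by radio-HPLC, LC-MS and LC-MS/MS.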
# [4] = Drug metabolism in rat hepatocytes assessed as formation of (2S,3S,4S,5R,6R)-3,4,5-trihydroxy-6-(5-(4-((6-methoxy-1-methyl-1H-benzo[d]imidazol-2-yl)methoxy)benzyl)-2,4-dioxothiazolidin-3-yl)tetrahydro-2H-pyran-2-carboxylic acid at 30 uM after 3 hrs by radio-HPLC/LC-MS/MS analysis in presence of UDPGA and UDPGA/SAM; format: ADME, cell-based, Hepatocyte
# [5] = Drug metabolism in po dosed monkey liver microsomes assessed as formation of 5-(4-((6-methoxy-1H-benzo[d]imidazol-2-yl)methoxy)benzyl)thiazolidine-2,4-dione; format: ADME, Macaca mulatta; conditions: rhesus monkey
# Cytochrome P450 2C9 = Cytochrome P450 2C9 (Homo sapiens, UniProt P11712); assay: Activity of human CYP2C9 expressed in microsomes isolated from baculovirus infected insect cell assessed as enzyme-mediated 3-(4-((6-methoxy-1-methyl-1H-benzo[d]imidazol-2-yl)methoxy)phenyl)-2-(methylthio)propanoic acid formation at 20 uM after 2 hrs by radio-HPLC/LC-MS/MS analysis in presence of NADPH-generating system/SAM and UDPGA/SAM; format: ADME
# Cytochrome P450 2C9, sequence (P11712 whole entry): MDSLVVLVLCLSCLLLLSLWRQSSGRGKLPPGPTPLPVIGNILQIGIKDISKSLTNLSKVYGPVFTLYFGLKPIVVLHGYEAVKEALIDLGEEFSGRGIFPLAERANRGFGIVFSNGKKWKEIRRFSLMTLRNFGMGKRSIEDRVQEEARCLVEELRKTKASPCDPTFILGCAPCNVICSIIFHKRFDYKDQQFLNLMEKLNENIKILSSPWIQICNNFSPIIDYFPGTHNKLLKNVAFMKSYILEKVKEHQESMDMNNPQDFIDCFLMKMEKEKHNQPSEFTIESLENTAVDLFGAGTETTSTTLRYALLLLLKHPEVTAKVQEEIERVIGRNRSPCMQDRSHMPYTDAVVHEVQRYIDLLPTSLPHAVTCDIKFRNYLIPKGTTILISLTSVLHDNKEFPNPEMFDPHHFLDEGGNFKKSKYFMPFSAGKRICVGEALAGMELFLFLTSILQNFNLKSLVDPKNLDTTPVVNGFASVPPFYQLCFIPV
# Cytochrome P450 2C19 [6] = target: T3, Cytochrome P450 2C19; assay: Activity of human CYP2C19 expressed in microsomes isolated from baculovirus infected insect cell assessed as enzyme-mediated 2-mercapto-3-(4-((6-methoxy-1-methyl-1H-benzo[d]imidazol-2-yl)methoxy)phenyl)propanoic acid formation at 20 uM after 2 hrs by radio-HPLC/LC-MS/MS analysis in presence of NADPH-generating system; format: ADME; how it was run: as §2
# Liver microsome = assay: Drug metabolism in human liver microsomes assessed as formation of 2-mercapto-3-(4-((6-methoxy-1-methyl-1H-benzo[d]imidazol-2-yl)methoxy)phenyl)propanamide at 20 uM after 2 hrs by radio-HPLC/LC-MS/MS analysis in presence of NADPH-generating system and NADPH-generating system/SAM; format: ADME
# [7] = Drug metabolism in rat hepatocytes assessed as formation of 2-hydroxy-3-(4-((6-methoxy-1-methyl-1H-benzo[d]imidazol-2-yl)methoxy)phenyl)propanamide at 30 uM after 3 hrs by radio-HPLC/LC-MS/MS analysis in presence of NADPH-generating system and NADPH-generating system/SAM; format: ADME, cell-based, Hepatocyte
# Cytochrome P450 2D6 = Cytochrome P450 2D6 (Homo sapiens, UniProt P10635); assay: Activity of human CYP2D6 expressed in microsomes isolated from baculovirus infected insect cell assessed as enzyme-mediated 2-amino-3-((1-carboxy-2-(4-((6-methoxy-1-methyl-1H-benzo[d]imidazol-2-yl)methoxy)phenyl)ethyl)disulfanyl)propanoic acid formation at 20 uM after 2 hrs by radio-HPLC/LC-MS/MS analysis; format: ADME
# Cytochrome P450 2D6, sequence (P10635 whole entry): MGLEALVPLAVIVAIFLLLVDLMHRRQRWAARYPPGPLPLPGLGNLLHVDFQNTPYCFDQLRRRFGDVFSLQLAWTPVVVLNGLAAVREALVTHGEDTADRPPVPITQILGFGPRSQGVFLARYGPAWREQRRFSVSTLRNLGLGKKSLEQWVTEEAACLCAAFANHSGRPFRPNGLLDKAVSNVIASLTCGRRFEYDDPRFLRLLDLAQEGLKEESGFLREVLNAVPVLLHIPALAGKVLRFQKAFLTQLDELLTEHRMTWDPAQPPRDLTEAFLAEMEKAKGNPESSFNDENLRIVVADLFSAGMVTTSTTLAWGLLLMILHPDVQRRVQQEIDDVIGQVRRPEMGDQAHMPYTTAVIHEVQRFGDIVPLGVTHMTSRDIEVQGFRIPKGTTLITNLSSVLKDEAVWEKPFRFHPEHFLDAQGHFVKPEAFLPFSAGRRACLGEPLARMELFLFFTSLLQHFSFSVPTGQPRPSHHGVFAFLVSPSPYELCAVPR
# How it was run: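 Baculovirus-insect-cell microsomes expressing the human CYP (1 mg/ml protein) were incubated with [14C]rivoglitazone (20 μM) in 50 mM potassium phosphate (pH 7.4) or 100 mM Tris-HCl (pH 7.5) with an NADPH-generating system (2 mM NADP+, 20 mM glucose 6-phosphate, 2 units/ml G6PDH, 10 mM MgCl2) for 2 h at 37°C. Insect-cell control supersomes served as the control. Reactions were stopped with acetonitrile, and the concentrated supernatants were analysed by radio-HPLC, LC-MS and LC-MS/MS.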
smiles,measurement,setting,value
COc1ccc2nc(COc3ccc(C[14CH]4SC(=O)NC4=O)cc3)n(C)c2c1.Cl (racemic),Drug metabolism,[1],metabolite_not_detected
same,Drug metabolism,[2],metabolite_not_detected
same,Drug metabolism,Cytochrome P450 3A4,metabolite_not_detected
same,Drug metabolism,Cytochrome P450 2C19 [3],metabolite_detected
same,Drug metabolism,[4],metabolite_detected
same,Drug metabolism,[5],metabolite_detected
same,Drug metabolism,Cytochrome P450 2C9,metabolite_not_detected
same,Drug metabolism,Cytochrome P450 2C19 [6],metabolite_detected
same,Drug metabolism,Liver microsome,metabolite_detected
same,Drug metabolism,[7],metabolite_not_detected
same,Drug metabolism,Cytochrome P450 2D6,metabolite_not_detected

# From ChEMBL document CHEMBL3526048, “In vitro metabolism of rivoglitazone, a novel peroxisome proliferator-activated receptor γ agonist, in rat, monkey, and human liver microsomes and freshly isolated hepatocytes” (Drug Metab Dispos, 2011)
